Reference: ChEMBL document CHEMBL4020721 (Eur J Med Chem, 2017)
pIC50: −log10 of the molar value.

Biological target: Insulin-like growth factor 1 receptor (Homo sapiens, UniProt P08069)
Assay: Inhibition of IGF1R (unknown origin) using FAM-labeled peptide as substrate preincubated for 5 to 10 mins followed by substrate/ATP addition measured after 30 to 60 mins by mobility shift assay
Outline: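 Caliper mobility-shift assay with FAM-labeled peptide substrate. Buffer: 50 mM HEPES pH 7.5, 0.0015% Brij-35, 10 mM MgCl2, 2 mM DTT, with kinase-specific enzyme levels. […] Incubation was 30-60 min at 28°C, stopped with EDTA buffer. Read-out was % conversion.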

Sequence of Insulin-like growth factor 1 receptor (P08069 31-736 limits assumed): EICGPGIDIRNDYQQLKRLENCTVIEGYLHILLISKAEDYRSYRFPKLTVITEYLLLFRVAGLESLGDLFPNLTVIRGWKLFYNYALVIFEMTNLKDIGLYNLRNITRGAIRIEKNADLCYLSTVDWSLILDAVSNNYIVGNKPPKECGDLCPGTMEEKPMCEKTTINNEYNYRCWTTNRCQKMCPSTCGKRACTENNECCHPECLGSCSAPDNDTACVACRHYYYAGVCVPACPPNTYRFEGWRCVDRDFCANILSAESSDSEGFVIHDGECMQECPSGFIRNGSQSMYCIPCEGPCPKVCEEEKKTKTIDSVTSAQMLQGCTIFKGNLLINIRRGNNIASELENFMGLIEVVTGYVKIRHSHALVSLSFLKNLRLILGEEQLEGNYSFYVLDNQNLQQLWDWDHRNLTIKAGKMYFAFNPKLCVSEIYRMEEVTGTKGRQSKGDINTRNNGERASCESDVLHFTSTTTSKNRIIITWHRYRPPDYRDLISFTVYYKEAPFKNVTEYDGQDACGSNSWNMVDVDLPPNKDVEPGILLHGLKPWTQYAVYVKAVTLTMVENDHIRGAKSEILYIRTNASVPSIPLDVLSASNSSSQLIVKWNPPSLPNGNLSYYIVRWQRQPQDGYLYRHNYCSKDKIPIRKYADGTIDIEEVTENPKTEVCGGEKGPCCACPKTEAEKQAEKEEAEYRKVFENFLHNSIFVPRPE
Sequence of Insulin-like growth factor 1 receptor (P08069 741-1367 limits assumed): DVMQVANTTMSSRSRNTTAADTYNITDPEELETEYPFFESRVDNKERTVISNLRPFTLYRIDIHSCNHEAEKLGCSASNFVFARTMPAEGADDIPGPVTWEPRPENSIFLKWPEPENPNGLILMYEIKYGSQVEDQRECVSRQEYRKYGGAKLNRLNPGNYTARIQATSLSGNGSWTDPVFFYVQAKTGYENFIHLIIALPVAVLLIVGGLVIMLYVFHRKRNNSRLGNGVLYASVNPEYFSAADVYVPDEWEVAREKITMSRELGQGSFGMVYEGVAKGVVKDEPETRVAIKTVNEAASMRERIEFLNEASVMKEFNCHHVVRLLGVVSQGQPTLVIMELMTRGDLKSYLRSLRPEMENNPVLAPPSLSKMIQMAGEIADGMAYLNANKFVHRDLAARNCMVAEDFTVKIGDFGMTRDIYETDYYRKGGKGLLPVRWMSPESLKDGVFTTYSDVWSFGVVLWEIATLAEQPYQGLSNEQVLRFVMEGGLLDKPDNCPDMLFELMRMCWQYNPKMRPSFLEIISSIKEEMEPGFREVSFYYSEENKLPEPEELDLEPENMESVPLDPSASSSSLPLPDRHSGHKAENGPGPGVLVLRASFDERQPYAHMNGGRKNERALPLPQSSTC

pIC50: < 4.52
Compound: CC(c1cc2cc(-c3cnn(C)c3)cnc2cc1F)n1nnc2ncc(-c3cnn(CCO)c3)nc21 (stereo in doubt; 14)
